According to ChEMBL document CHEMBL3351938, “C5-Alkyl-2-methylurea-Substituted Pyridines as a New Class of Glucokinase Activators” (ACS Med Chem Lett, 2014):
Converted amounts (≈) assume the structure as drawn.

How the values were obtained:
Hexokinase-4 [1] = molecular target: T1, Hexokinase-4 (Homo sapiens, UniProt P35557); assay: Activation of human recombinant Glucokinase measured over 5 mins by G6-PD coupled assay in presence of 5 mM glucose
T1 sequence (P35557 whole entry): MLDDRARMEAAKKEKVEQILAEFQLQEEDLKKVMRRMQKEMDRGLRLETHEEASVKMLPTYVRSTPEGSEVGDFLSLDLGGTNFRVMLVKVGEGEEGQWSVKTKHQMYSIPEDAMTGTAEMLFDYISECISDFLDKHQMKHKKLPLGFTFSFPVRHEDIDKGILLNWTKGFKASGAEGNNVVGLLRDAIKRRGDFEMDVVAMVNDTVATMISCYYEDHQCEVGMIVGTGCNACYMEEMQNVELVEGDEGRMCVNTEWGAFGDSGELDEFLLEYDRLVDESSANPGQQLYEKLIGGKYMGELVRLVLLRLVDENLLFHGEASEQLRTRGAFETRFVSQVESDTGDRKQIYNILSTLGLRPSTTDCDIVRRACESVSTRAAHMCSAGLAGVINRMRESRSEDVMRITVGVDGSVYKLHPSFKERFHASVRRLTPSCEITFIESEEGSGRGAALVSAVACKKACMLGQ
Procedure, shortened: (§1)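 Recombinant human GK; glucose held at 5 mM for EC₅₀ determination; run in duplicate (n = 2).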

[2] = Drug metabolism in human liver microsomes assessed as compound turnover at 1 uM after 30 mins; format: ADME; details: read-out: Drug metabolism
Procedure, shortened: (§2)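 Test compound at 1 μM initial concentration was incubated with 0.25 mg/mL rat or human liver microsomes for 30 min at 37 °C; percent turnover is the percentage of parent metabolized.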

[3] = Drug metabolism in rat liver microsomes assessed as compound turnover at 1 uM after 30 mins; format: ADME; details: read-out: Drug metabolism; procedure, shortened: as §2
[4] = AUC in mouse at 10 mg/kg, po; format: ADME, organism-based; design: dose 10 mg/kg, route oral; details: plasma
Procedure, shortened: (§3)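 Mice: IV dose 1 mg/kg, n = 3; PO dose 10 mg/kg, n = 3.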

[5] = Oral bioavailability in rat at 10 mg/kg; format: ADME, organism-based; details: in vivo
Procedure, shortened: (§4)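 Rats: IV dose 1 mg/kg, n = 3; PO dose 10 mg/kg, n = 3.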

[6] = Solubility of the compound in PBS buffer at 7.4; format: physicochemical; details: pH 7.4
Mus musculus [7] = assay: Antidiabetic activity in C57Bl/6 mouse assessed as reduction in blood glucose AUC at 10 mg/kg, po administered 30 mins prior glucose challenge by oral glucose tolerance test; format: functional; design: scale not given: the % may be the effect or the level left
Procedure, shortened: (§5)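 Oral dose–response OGTT in C57Bl/6 mice at 3, 10 and 30 mg/kg; blood glucose area-under-curve assessed; significance versus vehicle by two-way ANOVA.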

[8] = Volume of distribution at steady state in rat at 1 mg/kg, iv; format: ADME, organism-based; design: dose 1 mg/kg, route intravenous; details: in vivo, read-out: Vdss; procedure, shortened: as §4
[9] = Clearance in rat at 1 mg/kg, iv; format: ADME, organism-based; design: dose 1 mg/kg, route intravenous; details: in vivo; procedure, shortened: as §4
Mus musculus [10] = assay: Antidiabetic activity in C57Bl/6 mouse assessed as reduction in plasma glucose level at 30 mg/kg, po administered 30 mins prior glucose challenge measured 1.5 to 2 hrs post dose by oral glucose tolerance test; format: functional; procedure, shortened: as §5
[11] = AUC in rat at 10 mg/kg, po; format: ADME, organism-based; design: dose 10 mg/kg, route oral; details: plasma; procedure, shortened: as §4
[12] = Half life in rat at 1 mg/kg, iv; format: ADME, organism-based; design: dose 1 mg/kg, route intravenous; details: in vivo; procedure, shortened: as §4
[13] = Oral bioavailability in mouse at 10 mg/kg; format: ADME, organism-based; details: in vivo; procedure, shortened: as §3
[14] = Drug metabolism in human primary hepatocytes; format: ADME, cell-based, Hepatocyte; details: read-out: Drug metabolism
[15] = Clearance in mouse at 1 mg/kg, iv; format: ADME, organism-based; design: dose 1 mg/kg, route intravenous; details: in vivo; procedure, shortened: as §3
[16] = Volume of distribution at steady state in mouse at 1 mg/kg, iv; format: ADME, organism-based; design: dose 1 mg/kg, route intravenous; details: in vivo, read-out: Vdss; procedure, shortened: as §3
[17] = Half life in mouse at 1 mg/kg, iv; format: ADME, organism-based; design: dose 1 mg/kg, route intravenous; details: in vivo; procedure, shortened: as §3
Mus musculus [18] = assay: Antidiabetic activity in C57Bl/6 mouse assessed as reduction in blood glucose AUC at 3 mg/kg, po administered 30 mins prior glucose challenge by oral glucose tolerance test; format: functional; design: scale not given: the % may be the effect or the level left; procedure, shortened: as §5
[19] = Half life in rat at 0.5 mg/kg, iv; format: ADME, organism-based; design: dose 0.5 mg/kg, route intravenous; details: in vivo
[20] = Oral bioavailability in mouse at 5 mg/kg; format: ADME, organism-based; details: in vivo
[21] = Volume of distribution at steady state in dog at 0.5 mg/kg, iv; details: in vivo, read-out: Vdss
Mus musculus [22] = assay: Antidiabetic activity in fasted ob/ob mouse assessed as reduction in blood glucose AUC at 10 mg/kg, po administered 30 mins prior glucose challenge by oral glucose tolerance test relative to control; format: functional; design: scale not given: the % may be the effect or the level left
Procedure, shortened: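 OGTT in fasted ob/ob mice with oral doses of 0.3, 1, 3 and 10 mg/kg; blood glucose AUC compared to vehicle by two-way ANOVA.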

Mus musculus [23] = assay: Hypoglycemic activity in fed C57Bl/6 mouse assessed as change in blood glucose level at 10 to 30 mg/kg, po followed by food withdrawal for 4 hrs measured 30 to 240 mins post dose by normoglycemic glucose lowering test; format: ADME, organism-based; design: route oral; details: in vivo
Procedure, shortened: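 Fed male C57Bl/6 mice dosed orally with vehicle or compound (10 or 30 mg/kg) without glucose challenge, then food removed for 4 h; blood glucose sampled at various time points; two-way ANOVA versus vehicle.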

Hexokinase-4 [24] = molecular target: T1, Hexokinase-4; assay: Activation of human recombinant Glucokinase measured over 5 mins by G6-PD coupled assay in presence of 5 mM glucose and 4% HSA; procedure, shortened: as §1
[25] = Permeability across pig LLC-PK cells; format: ADME, cell-based, Sus scrofa; details: LLC-PK1, read-out: permeability
[26] = Plasma protein binding in rat; format: ADME, cell-free; details: read-out: PPB
[27] = Plasma protein binding in mouse; format: ADME; details: read-out: PPB (converted)
[28] = Half life in dog at 0.5 mg/kg, iv; details: in vivo
Canis familiaris [29] = assay: Oral bioavailability in dog at 2 mg/kg; details: in vivo
[30] = Volume of distribution at steady state in rat at 0.5 mg/kg, iv; format: ADME, organism-based; design: dose 0.5 mg/kg, route intravenous; details: in vivo, read-out: Vdss
[31] = Oral bioavailability in rat at 2 mg/kg; format: ADME, organism-based; details: in vivo
Canis familiaris [32] = assay: Clearance in dog at 0.5 mg/kg, iv; details: in vivo
[33] = AUC in rat at 2 mg/kg, po; format: ADME, organism-based; design: dose 2 mg/kg, route oral; details: plasma
[34] = AUC in mouse at 5 mg/kg, po; format: ADME, organism-based; design: dose 5 mg/kg, route oral; details: plasma
Canis familiaris [35] = assay: AUC in dog at 2 mg/kg, po; details: in vivo
[36] = Plasma protein binding in human; format: ADME, cell-free; details: read-out: PPB (converted)
[37] = Clearance in rat at 0.5 mg/kg, iv; format: ADME, organism-based; design: dose 0.5 mg/kg, route intravenous; details: in vivo

SMILES | EC50 (Hexokinase-4 [1]) [nM] | metabolised at 0.5 h, 1 µM [2] [%] | metabolised at 0.5 h, 1 µM [3] [%] | other results
CCn1nc(COC)cc1Oc1cc(CC2CCOCC2)cnc1NC(=O)NC | 820 | – | – | –
CCc1ncccc1Oc1cc(CC(C)C)cnc1NC(=O)NC | 120 | 56 | 95 | –
CCOCCc1cnc(NC(=O)NC)c(Oc2cccnc2CC)c1 | 590 | 21 | 76 | –
CCc1ncccc1Oc1cc(CCCOC)cnc1NC(=O)NC | 440 | – | – | –
CCc1ncccc1Oc1cc(CCCCOC)cnc1NC(=O)NC | 110 | 23 | 41 | –
CCc1ncccc1Oc1cc(CCO)cnc1NC(=O)NC | 1590 | 10 | 10 | –
CCc1ncccc1Oc1cc(CCCCO)cnc1NC(=O)NC | 350 | 20 | 33 | –
CCc1ncccc1Oc1cc(CCCC(C)(C)O)cnc1NC(=O)NC | 110 | 31 | 17 | –
CCc1ncccc1Oc1cc(CC2CCCCC2)cnc1NC(=O)NC | 14 | 99 | 95 | –
CCc1ncccc1Oc1cc(CC2CCOCC2)cnc1NC(=O)NC | 290 | – | – | –
CCn1nccc1Oc1cc(CCCCOC)cnc1NC(=O)NC | 460 | 10 | 31 | –
CCn1nccc1Oc1cc(CCCC(C)(C)O)cnc1NC(=O)NC | 370 | 10 | 10 | –
CCn1nccc1Oc1cc(CC2CCOCC2)cnc1NC(=O)NC | 350 | 10 | 25 | AUC [4]: 13.3 µM·h; bioavailability [5]: 19%; solubility [6]: 718 µg/mL (≈ 2000 µM); Activity (Mus musculus [7]): 32%; Vd [8]: 0.8 L/kg; clearance [9]: 25 mL/min/kg; Activity (Mus musculus [10]): 77 mg/dL; AUC [11]: 3.51 µM·h; half-life [12]: 0.41 h; bioavailability [13]: 81%; metabolised [14]: 15%; clearance [15]: 28.3 mL/min/kg; Vd [16]: 1.5 L/kg; half-life [17]: 0.72 h; Activity (Mus musculus [18]): 15%
CCn1nccc1Oc1cc(C(O)C2CCOCC2)cnc1NC(=O)NC (centres undefined) | 16800 | – | – | –
CCn1nccc1Oc1cc(CN2CCOCC2)cnc1NC(=O)NC | 7980 | – | – | –
CCn1nccc1Oc1cc(C[C@H]2CCO[C@H](COC)C2)cnc1NC(=O)NC | 490 | – | – | –
CCn1nccc1Oc1cc(C[C@@H]2CCO[C@@H](COC)C2)cnc1NC(=O)NC | 350 | – | – | –
CNC(=O)Nc1ncc(CC2CCOCC2)cc1Oc1ccnn1C(C)C | 2760 | – | – | –
CCn1nccc1Oc1cc(C[C@H]2CC[C@H](O)CC2)cnc1NC(=O)NC | 68 | – | – | –
CCn1nccc1Oc1cc(C[C@H]2CC[C@@H](O)CC2)cnc1NC(=O)NC | 120 | – | – | –
CCn1nccc1Oc1cc(C[C@H]2CC[C@](C)(O)CC2)cnc1NC(=O)NC | 110 | – | – | –
CCn1nccc1Oc1cc(C[C@H]2CC[C@@](C)(O)CC2)cnc1NC(=O)NC | 97 | – | – | –
CCn1nccc1Oc1cc(C[C@H]2C[C@@H](O)C2)cnc1NC(=O)NC | 530 | – | – | –
CCn1nccc1Oc1cc(C[C@H]2C[C@H](O)C2)cnc1NC(=O)NC | 500 | – | – | –
CCn1nccc1Oc1cc(C[C@H]2C[C@@](C)(O)C2)cnc1NC(=O)NC | 710 | – | – | –
CCn1nccc1Oc1cc(C[C@H]2C[C@](C)(O)C2)cnc1NC(=O)NC | – | – | – | half-life [19]: 2 h; bioavailability [20]: 44%; Vd [21]: 2.2 L/kg; Activity (Mus musculus [22]): 43%; Activity (Mus musculus [23]): Non-toxic; EC50 (Hexokinase-4 [24]): 280 nM; Papp [25]: 32.4 ×10⁻⁶ cm/s; fraction unbound [26]: 0.5; fraction unbound [27]: 0.44; half-life [28]: 5.5 h; F (Canis familiaris [29]): 72%; Vd [30]: 0.8 L/kg; bioavailability [31]: 9%; CL (Canis familiaris [32]): 10.7 mL/min/kg; AUC [33]: 0.39 µM·h; AUC [34]: 6.84 µM·h; AUC (Canis familiaris [35]): 6.4 µM·h; fraction unbound [36]: 0.44; clearance [37]: 26.7 mL/min/kg
